In ChEMBL document CHEMBL1147862, “Studies on synthesis and pharmacological activities of 3,6-disubstituted-1,2,4-triazolo[3,4-b]-1,3,4-thiadiazoles and their dihydro analogues” (2007):

Key:
Format in all cases: functional
[1] = system: Mus musculus; assay: Analgesic activity in Swiss mouse assessed as increase in reaction time at 20 mg/kg, po after 30 mins by Eddy's hot plate technique
Summary of the method: (§1)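 Swiss mice of either sex, 25–35 g, placed one at a time on a hot plate held at 55 °C. End point is paw licking or jumping, whichever comes first, with a 15 s cut-off to avoid paw injury. Reaction time is recorded and reported as percent increase in reaction time.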

[2] = system: Mus musculus; assay: Analgesic activity in Swiss mouse assessed as increase in reaction time at 20 mg/kg, po after 60 mins by Eddy's hot plate technique; summary of the method: as §1
[3] = system: Mus musculus; assay: Analgesic activity in Swiss mouse assessed as increase in reaction time at 20 mg/kg, po after 90 mins by Eddy's hot plate technique; summary of the method: as §1
[4] = system: Candida albicans; assay: Antifungal activity against Candida albicans at 10 ug/ml by paper disc method; conditions: read-out: IZ
[5] = system: Candida albicans; assay: Antifungal activity against Candida albicans at 20 ug/ml by paper disc method; conditions: read-out: IZ
[6] = system: Candida albicans; assay: Antifungal activity against Candida albicans at 30 ug/ml by paper disc method; conditions: read-out: IZ
[7] = system: Aspergillus niger; assay: Antifungal activity against Aspergillus niger at 10 ug/ml by paper disc method; conditions: read-out: IZ
[8] = system: Aspergillus niger; assay: Antifungal activity against Aspergillus niger at 20 ug/ml by paper disc method; conditions: read-out: IZ
[9] = system: Aspergillus niger; assay: Antifungal activity against Aspergillus niger at 30 ug/ml by paper disc method; conditions: read-out: IZ
[10] = system: Escherichia coli; assay: Antibacterial activity against Escherichia coli at 10 ug/ml by agar plate diffusion technique; conditions: read-out: IZ
[11] = system: Escherichia coli; assay: Antibacterial activity against Escherichia coli at 20 ug/ml by agar plate diffusion technique; conditions: read-out: IZ
[12] = system: Escherichia coli; assay: Antibacterial activity against Escherichia coli at 30 ug/ml by agar plate diffusion technique; conditions: read-out: IZ
[13] = system: Pseudomonas aeruginosa; assay: Antibacterial activity against Pseudomonas aeruginosa at 10 ug/ml by agar plate diffusion technique; conditions: read-out: IZ
[14] = system: Pseudomonas aeruginosa; assay: Antibacterial activity against Pseudomonas aeruginosa at 20 ug/ml by agar plate diffusion technique; conditions: read-out: IZ
[15] = system: Pseudomonas aeruginosa; assay: Antibacterial activity against Pseudomonas aeruginosa at 30 ug/ml by agar plate diffusion technique; conditions: read-out: IZ
[16] = system: Bacillus subtilis; assay: Antibacterial activity against Bacillus subtilis at 10 ug/ml by agar plate diffusion technique; conditions: read-out: IZ
[17] = system: Bacillus subtilis; assay: Antibacterial activity against Bacillus subtilis at 20 ug/ml by agar plate diffusion technique; conditions: read-out: IZ
[18] = system: Bacillus subtilis; assay: Antibacterial activity against Bacillus subtilis at 30 ug/ml by agar plate diffusion technique; conditions: read-out: IZ
[19] = system: Staphylococcus aureus; assay: Antibacterial activity against Staphylococcus aureus at 10 ug/ml by agar plate diffusion technique; conditions: read-out: IZ
[20] = system: Staphylococcus aureus; assay: Antibacterial activity against Staphylococcus aureus at 20 ug/ml by agar plate diffusion technique; conditions: read-out: IZ
[21] = system: Staphylococcus aureus; assay: Antibacterial activity against Staphylococcus aureus at 30 ug/ml by agar plate diffusion technique; conditions: read-out: IZ
[22] = system: Rattus norvegicus; assay: Antiinflammatory activity in Wistar Albino rat assessed as inhibition of carrageenan-induced paw oedema at 20 mg/kg after 1 hr relative to control
Summary of the method: (§2)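 Wistar albino rats, 150–200 g, six per group, dosed orally with a 20 mg/kg suspension; control gets 0.1 ml 1% gum acacia. After 30 min, 0.1 ml 1% carrageenan in saline is injected subplantar into the right hind paw. Paw volume is read by plethysmograph at 0–4 h. Inhibition = 100(1 − Vtest/Vcontrol) on mean volume increase.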

[23] = system: Rattus norvegicus; assay: Antiinflammatory activity in Wistar Albino rat assessed as inhibition of carrageenan-induced paw oedema at 20 mg/kg after 2 hrs relative to control; summary of the method: as §2
[24] = system: Rattus norvegicus; assay: Antiinflammatory activity in Wistar Albino rat assessed as inhibition of carrageenan-induced paw oedema at 20 mg/kg after 3 hrs relative to control; summary of the method: as §2
[25] = system: Rattus norvegicus; assay: Antiinflammatory activity in Wistar Albino rat assessed as inhibition of carrageenan-induced paw oedema at 20 mg/kg after 4 hrs relative to control; summary of the method: as §2

Structure (SMILES) | Activity [1] [%] | Activity [2] [%] | Activity [3] [%] | zone of inhibition at 10 µg/mL [4] [mm] | zone of inhibition at 20 µg/mL [5] [mm] | zone of inhibition at 30 µg/mL [6] [mm] | zone of inhibition at 10 µg/mL [7] [mm] | zone of inhibition at 20 µg/mL [8] [mm] | zone of inhibition at 30 µg/mL [9] [mm] | zone of inhibition at 10 µg/mL [10] [mm] | zone of inhibition at 20 µg/mL [11] [mm] | zone of inhibition at 30 µg/mL [12] [mm] | zone of inhibition at 10 µg/mL [13] [mm] | zone of inhibition at 20 µg/mL [14] [mm] | zone of inhibition at 30 µg/mL [15] [mm] | zone of inhibition at 10 µg/mL [16] [mm] | zone of inhibition at 20 µg/mL [17] [mm] | zone of inhibition at 30 µg/mL [18] [mm] | zone of inhibition at 10 µg/mL [19] [mm] | zone of inhibition at 20 µg/mL [20] [mm] | other results
COc1ccc(Cl)c(-c2nnc3n2NC(c2ccc([N+](=O)[O-])o2)S3)c1 (stereo not given) | 5.71 | 14.1 | 23.45 | 5.58 | 11.3 | 15.2 | 5.32 | 9.72 | 14.5 | 5.21 | 10.1 | 15.1 | 4.88 | 7.36 | 13.2 | 5.12 | 8.71 | 13.6 | 5.2 | 8.82 | zone of inhibition at 30 µg/mL [21]: 14.2 mm; inhibition in vivo at 20 mg/kg [22]: 15.6%; inhibition in vivo at 20 mg/kg [23]: 18.5%; inhibition in vivo at 20 mg/kg [24]: 21.7%; inhibition in vivo at 20 mg/kg [25]: 24.2%
COc1ccc(Cl)c(-c2nnc3n2NC(c2ccc[nH]2)S3)c1 (stereo not given) | 4.86 | 14.48 | 21.1 | 4.61 | 8.82 | 13.4 | 4.89 | 9.17 | 12.3 | 4.71 | 7.9 | 14.3 | 1.33 | 4.33 | 8 | 1.67 | 4 | 8.33 | 1.33 | 4.33 | zone of inhibition at 30 µg/mL [21]: 8.33 mm; inhibition in vivo at 20 mg/kg [22]: 12.8%; inhibition in vivo at 20 mg/kg [23]: 15.2%; inhibition in vivo at 20 mg/kg [24]: 18.4%; inhibition in vivo at 20 mg/kg [25]: 20.6%
COc1ccc(Cl)c(-c2nnc3n2NC(c2ccco2)S3)c1 (stereo not given) | 6.24 | 12.55 | 23.89 | 5.19 | 10.3 | 14.8 | 5.16 | 7.13 | 13.1 | 4.12 | 7.39 | 14.4 | 4.82 | 8.95 | 14.2 | 4.39 | 7.68 | 13.6 | 4.82 | 8.61 | zone of inhibition at 30 µg/mL [21]: 14.1 mm; inhibition in vivo at 20 mg/kg [22]: 13.9%; inhibition in vivo at 20 mg/kg [23]: 18.7%; inhibition in vivo at 20 mg/kg [24]: 23.1%; inhibition in vivo at 20 mg/kg [25]: 25.6%
COc1ccc2[nH]c(C)c(Cc3nn4c(Cc5ccc(OC)c(OC)c5)nnc4s3)c2c1 | 19.23 | 27.82 | 29.04 | 4.62 | 8.02 | 12.1 | 4.9 | 7.58 | 10.8 | 4.48 | 7.42 | 12.4 | 4.04 | 7.42 | 12.6 | 4.07 | 7.21 | 12.3 | 4.06 | 8.08 | zone of inhibition at 30 µg/mL [21]: 12 mm; inhibition in vivo at 20 mg/kg [22]: 10.5%; inhibition in vivo at 20 mg/kg [23]: 16.2%; inhibition in vivo at 20 mg/kg [24]: 21.4%; inhibition in vivo at 20 mg/kg [25]: 28.4%
COc1ccc(Cc2nnc3sc(-c4cc(-c5ccccc5)nc5ccccc45)nn23)cc1OC | 5.36 | 17.26 | 25.11 | 5.82 | 11.4 | 17.9 | 6.14 | 11.5 | 16.7 | 6.08 | 11.3 | 16.9 | 5.92 | 10.8 | 16 | 5.76 | 10.2 | 15.9 | 5.12 | 10.3 | zone of inhibition at 30 µg/mL [21]: 16.7 mm; inhibition in vivo at 20 mg/kg [22]: 12.3%; inhibition in vivo at 20 mg/kg [23]: 18.7%; inhibition in vivo at 20 mg/kg [24]: 20.2%; inhibition in vivo at 20 mg/kg [25]: 22.2%
COc1ccc(Cc2nnc3n2NC(c2ccc([N+](=O)[O-])o2)S3)cc1OC (stereo not given) | 2.83 | 10.3 | 22.66 | 5.43 | 10.9 | 14.8 | 5.21 | 9.64 | 14.3 | 5.16 | 10 | 15 | 4.42 | 7.88 | 13.1 | 4.92 | 8.49 | 13.5 | 5.1 | 8.37 | zone of inhibition at 30 µg/mL [21]: 14 mm; inhibition in vivo at 20 mg/kg [22]: 14.5%; inhibition in vivo at 20 mg/kg [23]: 17.6%; inhibition in vivo at 20 mg/kg [24]: 21.4%; inhibition in vivo at 20 mg/kg [25]: 23.7%
Cc1occc1-c1nnc2sc(-c3ccnc(F)c3)nn12 | 4.13 | 6.2 | 16.43 | 8.82 | 16.6 | 23.8 | 7.36 | 13 | 22.7 | 8.54 | 14.3 | 20.8 | 8.39 | 15.2 | 21.3 | 8.12 | 14.8 | 19.9 | 7.9 | 14.2 | zone of inhibition at 30 µg/mL [21]: 20.2 mm; inhibition in vivo at 20 mg/kg [22]: 16.7%; inhibition in vivo at 20 mg/kg [23]: 18.2%; inhibition in vivo at 20 mg/kg [24]: 20.4%; inhibition in vivo at 20 mg/kg [25]: 24.4%
